Most compounds without a hit are left out; they make up all but 2.9% or so of the library.
SF1 activator = activates the human nuclear receptor SF-1; Q13285; CHO-K1 Gal4-SF-1 LBD luciferase reporter; % increase over DMSO SF-1-specific signal; activation, % at 10 µM; 1.9% of 65,000 active; AID 522;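 active means activation above the mean activation of all tested compounds plus 3 SD, cut at about 50% in these data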
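Material: Transient Gal4-SF-1 LBD reporter, CHO-K1 | Input: 4,000 cells/well | Dosing: One dose, 10 µM compound, 1% DMSO | Incubation: 20 h compound treatment, 37 °C | Detection: SteadyLite luciferase luminescence | Evaluation: Percent activation relative to DMSO median and mock-transfected background | Benchmarks: DMSO-treated SF-1-transfected cells as negative, DMSO-treated mock-transfected cells lacking SF-1 as background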
PKA inh = blocks human protein kinase A activity. AID 524. P17612. inhibition, % at 6 µM. PKA Kemptide phosphorylation, Kinase-Glo ATP luminescence. 0.1% of 65,000 active;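 active means inhibition above the screen-wide mean inhibition plus 3 SD, cut at about 21% in these data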
RORA act = activates the human nuclear receptor RORA; CHO-K1 Gal4-RORA LBD luciferase reporter, luminescence; percent increase over mock-subtracted basal signal; 1.5% of 65,000 active; AID 560; activation, % at 10 µM; P35398;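 active means activation above the mean of all tested compounds plus 3 SD, cut at about 49% in these data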
Target sequence (P35398 whole entry, looked up, the tested form may be a part): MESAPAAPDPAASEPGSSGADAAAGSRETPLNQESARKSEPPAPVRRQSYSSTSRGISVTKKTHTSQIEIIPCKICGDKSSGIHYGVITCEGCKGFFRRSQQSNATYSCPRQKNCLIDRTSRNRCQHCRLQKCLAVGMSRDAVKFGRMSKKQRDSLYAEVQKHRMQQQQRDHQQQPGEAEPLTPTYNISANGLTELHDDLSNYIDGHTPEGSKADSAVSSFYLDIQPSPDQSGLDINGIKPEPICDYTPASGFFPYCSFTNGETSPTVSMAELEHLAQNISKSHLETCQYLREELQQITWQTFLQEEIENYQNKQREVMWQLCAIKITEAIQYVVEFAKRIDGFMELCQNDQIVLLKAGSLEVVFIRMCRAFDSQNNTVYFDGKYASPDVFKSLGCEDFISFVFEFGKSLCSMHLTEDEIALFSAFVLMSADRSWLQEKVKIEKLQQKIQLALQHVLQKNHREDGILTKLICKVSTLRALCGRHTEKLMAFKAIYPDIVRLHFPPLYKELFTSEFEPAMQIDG
ROCK2 blocker = blocks human Rho kinase 2 activity; O75116; purified ROCK2, Kinase-Glo ATP depletion luminescence; inhibition, % at 6 µM; 0.35% of 60,000 active; AID 604;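 active means inhibition above the screen-wide mean inhibition plus 3 SD, cut at about 18% in these data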
mHtt clearance = mutant huntingtin protein clearance; HeLa Exon1htt(103Q)mCFP, aggregate imaging; zero = plate's median compound well; 0.42% of 47,000 active; inhibition, % at 1.5 µM;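 active means inhibition of aggregate fluorescence above about 70%, also judged a hit by eye on the cell image, limit read from the data, passing the limit was not always enough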;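 further: cells exposed to compound for three days before fixation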
JNK3 blocker = inhibitors of human JNK3 kinase; P53779; purified JNK3 kinase activity, HTS; inhibition, % at 8 µM; 0.61% of 60,000 active; AID 746; in the data active means inhibition above about 17%
Numbers stand for hits; – = inactive; ? = inconclusive; · = no result shown.

SMILES	SF1 activator	PKA inh	RORA act	ROCK2 blocker	mHtt clearance	JNK3 blocker
Cc1occc1C(=O)Nc1sc2c(c1C(N)=O)CCCCC2	58	–	–	–	·	–
CC(C)(CC(=O)O)Cc1nc(-c2ccc(Cl)cc2)no1	63	–	–	–	·	–
C=CCSC1=C(C#N)C(c2cccc(OC)c2)CC(=O)N1 (stereo unspecified)	–	–	–	–	–	–
COc1cccc(-c2nnc3sc(-c4ccco4)nn23)c1	50	–	–	–	·	–
COCCNC(=O)c1cc(-c2ccccc2OC)on1	71	–	52	–	·	–
COc1ccc(NC(=O)C2CCCN2S(=O)(=O)c2cccc3cccnc23)c(OC)c1 (stereo unspecified)	–	–	–	–	·	–
CCCC(=O)N(CCN(C(=O)CCC)c1ccccc1)c1ccccc1	·	·	·	·	–	·
Cc1cc(NCCOCCO)n2ncc(-c3ccc(Cl)cc3)c2n1	–	–	89	–	–	–
COC(=O)c1ccc(C(=O)OC)c(NC(=O)c2ocnc2C)c1	–	–	–	·	·	·
CCOc1ccccc1-c1nc(-c2ccc(C)nc2OC)no1	58	–	–	·	–	·
Cc1cccc(-n2ncc3c(NCCCO)ncnc32)c1	67	–	83	–	–	–
Cn1c(NC(=O)C2CC2)cc(=O)n(C)c1=O	–	–	–	–	·	–
CCc1ccc(CNC(=O)c2cc3c(C)nc4ccccc4c3o2)cc1	·	·	·	·	–	·
O=C(Nc1nnc(CCc2ccccc2)s1)c1cccs1	54	–	–	–	·	–
Cc1ccc(-n2ncc3c(NCc4cccnc4)ncnc32)c(C)c1	–	–	–	–	·	–
COc1cccc2c(=O)c(C/C=C(/C)Cl)c(C)[nH]c12	–	–	–	–	·	18
COc1ccc(OC(=O)c2ccc3nsnc3c2)cc1	·	·	·	·	–	·
Cc1ccc(OCC(=O)N2CCCCC2)c(Br)c1	57	–	54	–	–	–
CC(C)Cn1c(N)c(C(=O)COC(=O)C2=COCCO2)c(=O)n(C)c1=O	–	–	–	–	–	–
CCC(CC)C(=O)NC12CC3CC(CC(C3)C1)C2	·	·	·	·	–	·
CCCc1ccc(OCc2ccc(C(=O)N3CCN(c4ccccn4)CC3)o2)c(OC)c1	–	–	50	–	–	–
COc1ccc(/C=N/NC(=O)C(=O)NCc2cccnc2)cc1OC	·	·	·	·	–	·
Cc1cnc(NC(=O)CSc2nnc(-c3ccccc3)o2)s1	88	–	–	–	?	–
Cc1ccc2nc(-c3cccc(NC(=O)c4ccc5c(c4)OCCO5)c3)oc2c1	55	–	–	–	·	–
CCCn1cnc2c(cnn2-c2ccc(F)cc2)c1=O	52	–	–	–	·	–
SMILES	SF1 activator	PKA inh	RORA act	ROCK2 blocker	mHtt clearance	JNK3 blocker
COc1ccc(-c2nc(C3CCCCC3)no2)cc1OC	57	–	–	–	–	–
Cc1ccc(-n2ncc3c2ncn2c(C)nnc32)cc1C	–	–	60	–	–	–
CCCCNc1ncnc2c1cnn2-c1ccc(C)cc1C	–	–	–	–	·	–
CCOc1ccc(-c2cc(C(=O)N3CCN(C)CC3)c3ccccc3n2)cc1	–	–	–	–	·	–
C=CCNc1ncnc2c1cnn2-c1cccc(C)c1	–	–	55	–	·	–
Nc1nc(NC(=O)c2cccs2)nn1-c1ccccc1	77	–	–	–	·	–
CC(C)c1nnc(NC(=O)c2cccs2)s1	104	–	76	–	·	–
Clc1ccc(-n2ncc3c(NCCN4CCOCC4)ncnc32)cc1	–	–	–	–	–	–
COc1ccc(N(CC(=O)NCc2cccs2)S(=O)(=O)c2c(C)n[nH]c2C)cc1	–	–	–	–	–	–
Cc1cc(OCC(=O)N2CCCC2)ccc1Cl	51	–	–	–	·	–
Cn1c(-c2cc(Br)ccc2O)n[nH]c1=S	–	–	–	–	·	–
CCOc1cccc(-c2nnc3sc(-c4cccs4)nn23)c1	–	–	–	–	·	–
CCOc1nc(C)ccc1-c1noc(-c2ccccn2)n1	–	–	–	–	–	–
CCCN1Cc2cccc(C(=O)Nc3ccc(N4CCN(CC)CC4)cc3)c2C1=O	–	–	–	–	·	–
Cc1ccc(-c2nc3ccccc3[nH]2)cc1NC(=O)c1ccco1	–	–	–	–	·	–
Cc1cc(NO)nc(-c2ccc(Br)cc2)n1	64	–	59	–	·	–
COCCCNC(=O)c1cc2c(=O)n(C)c3ccccc3c2n1C	–	–	60	–	–	–
CCCCc1cc2c(c(NC(=O)CC)n1)c(=O)oc1ccccc12	–	–	–	–	–	–
CCc1ccc(N(C(C)=O)C2C=CS(=O)(=O)C2)cc1 (stereo unspecified)	–	–	–	–	–	–
Cc1csc(NC(=O)CSc2nnc(-c3ccoc3C)o2)n1	–	–	61	–	–	–
Cc1cc(C)nc(N2CCCC(C(=O)NCC(c3ccccc3)c3ccccc3)C2)n1 (stereo unspecified)	·	·	·	·	88	·
Cc1occc1C(=O)Nc1nnc(C(F)(F)F)s1	–	–	–	–	·	–
Cc1ccc(C)c(NC2=NS(=O)(=O)c3ccccc32)c1	–	–	–	–	·	–
COC(=O)c1[nH]c2cccc(Cl)c2c1NC(=O)CN(C)C1CCCCC1	–	–	–	–	–	–
CCOC(=O)CC1C(=O)NC2CCCCC2N1C(=O)Nc1ccc(Cl)cc1 (stereo unspecified)	–	–	–	–	·	–
SMILES	SF1 activator	PKA inh	RORA act	ROCK2 blocker	mHtt clearance	JNK3 blocker
O=C(Nc1nnc(C23CC4CC(CC(C4)C2)C3)s1)c1ccco1	–	–	91	–	–	–
O=C(Cc1coc(-c2ccc(F)cc2)n1)N1CCOCC1	–	–	–	–	·	–
Cc1cc(-c2ccccc2)nc(N2CCC(C(=O)NCc3ccccc3Cl)CC2)n1	·	·	·	·	–	·
Cc1cccc(-n2ncc3c(NCc4cccnc4)ncnc32)c1	56	–	73	–	·	–
COc1ccc(OCC(=O)Nc2cccc(-c3nc4ccccc4o3)c2)cc1	–	–	57	–	–	–
COc1ccccc1-c1cc(C(=O)NC(C)C)no1	69	–	–	–	–	–
Clc1nc2sccn2c1/C=N/n1cnc2ccccc21	–	–	52	·	·	·
CCCCn1cnc2c(cnn2-c2ccc(Cl)cc2)c1=O	65	–	–	–	·	–
CCCCn1cnc2c(cnn2-c2ccc(F)cc2)c1=O	–	–	–	–	·	–
C/C(N)=C(/C#N)C(=O)CSc1ccc2c(c1)OCCO2	58	–	–	–	·	–
O=c1[nH]c(=S)c2c(n1-c1ccccc1)CCC2	–	–	–	–	–	18
C[C@H](NS(=O)(=O)c1ccccc1F)C(=O)OCC(=O)N1CCc2ccccc21	·	·	·	·	–	·
